Assay [1] addresses T1, Calpain-1 catalytic subunit (Homo sapiens, UniProt P07384).
T1 sequence (P07384 whole entry): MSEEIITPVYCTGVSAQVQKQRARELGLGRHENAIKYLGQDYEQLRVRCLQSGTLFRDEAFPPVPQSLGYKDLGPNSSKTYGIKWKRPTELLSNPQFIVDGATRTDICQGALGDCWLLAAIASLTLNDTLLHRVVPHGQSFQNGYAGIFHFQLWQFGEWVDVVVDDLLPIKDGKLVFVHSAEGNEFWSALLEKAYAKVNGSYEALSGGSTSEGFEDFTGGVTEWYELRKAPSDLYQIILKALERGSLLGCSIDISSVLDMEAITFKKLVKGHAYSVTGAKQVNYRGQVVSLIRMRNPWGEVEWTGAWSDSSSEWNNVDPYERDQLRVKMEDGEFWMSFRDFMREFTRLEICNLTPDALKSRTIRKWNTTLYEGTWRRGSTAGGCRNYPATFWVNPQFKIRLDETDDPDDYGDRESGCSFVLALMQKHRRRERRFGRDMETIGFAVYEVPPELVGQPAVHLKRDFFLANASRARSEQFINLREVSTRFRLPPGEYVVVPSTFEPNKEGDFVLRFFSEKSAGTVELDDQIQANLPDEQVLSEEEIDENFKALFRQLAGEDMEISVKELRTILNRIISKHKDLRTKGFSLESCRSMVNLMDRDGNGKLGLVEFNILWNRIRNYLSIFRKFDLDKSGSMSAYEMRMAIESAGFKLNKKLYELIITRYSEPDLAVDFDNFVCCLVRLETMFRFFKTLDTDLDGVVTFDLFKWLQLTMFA
In words: Inhibition of human erythrocytes calpain-1 using Suc-Leu-Tyr-AMC as substrate by kinetic fluorescence assay.

Assay [2] is described as follows: Selectivity ratio of Ki for human liver cathepsin B to Ki for human erythrocytes calpain-1.
Assay [3] is filed under the species Homo sapiens. In words: Selectivity ratio of Ki for recombinant human procathepsin K expressed in Escherichia coli to Ki for human erythrocytes calpain-1. The gist of the method:
(§1)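 Ki ratios from kinetic fluorescence assays. Cathepsins B (0.25 nM), L (1 nM), K (3 nM) and S (0.5 nM) in MES buffer at pH 6.0. All at room temperature; Ki by Cheng-Prusoff.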

Assay [4] is described as follows: Selectivity ratio of Ki for human liver cathepsin L to Ki for human erythrocytes calpain-1.
For assay [5], the species on record is Homo sapiens. In words: Selectivity ratio of Ki for recombinant human cathepsin S expressed in Escherichia coli to Ki for human erythrocytes calpain-1. In outline:
as §1

Assay [6] addresses T2, Calpain-1 catalytic subunit (Homo sapiens) (UniProt P07384).
T2 sequence (whole entry): T1 sequence (P07384 whole entry)
In words: Inhibition of human erythrocytes calpain-1 using Suc-Leu-Tyr-AMC as substrate in presence of up to 10 mM glutathione by kinetic fluorescence assay.

Assay [7] in a line: Thiol reactivity using recombinant human full length 13C-labeled La antigen (100 to 324 residues) expressed in Escherichia coli BL21(DE3) by ALARM NMR.

The record followed here is ChEMBL document CHEMBL4038338 (J Med Chem, 2017).

Each structure is given as a SMILES string. Active and inactive are the calls of the source. The calls are words filed in the database; no cut-off is given here. Some results are limits rather than exact numbers.

With `NC(=O)C(=O)C(Cc1ccccc1)NC(=O)c1cccnc1-n1cc(-c2ccccc2)cn1` (stereo not drawn), the Ki in assay [1] (read-out: Ki) worked out at 21 nM. Further, the “Ratio Ki” value in assay [2] is below 1; in the assay listed under Homo sapiens [3], 1; in assay [4], 12; in the assay listed under Homo sapiens [5], 14. In addition, the inhibition entry in assay [6] is “Active”. Also, the Thiol reactivity result in assay [7] is given as “Metabolite not detected”.
As for `CCCCC(NC(=O)c1cccnc1-n1ccc(-c2ccccc2)n1)C(=O)C(N)=O` (stereo not drawn), the Ki in assay [1] (read-out: Ki) amounted to 32 nM. Moreover, the “Ratio Ki” value in assay [2] amounted to 1; in the assay filed under Homo sapiens [3] it was 2; in assay [4] it was 25; in the assay filed under Homo sapiens [5], 61. For the same compound, the inhibition result in assay [6] is “Active”. In addition, in assay [7], the Thiol reactivity result was “Metabolite not detected”.
For the compound `NC(=O)C(=O)C(Cc1ccccc1)NC(=O)c1cccnc1-n1ccc(C2CCOCC2)n1` (stereo not drawn), the Ki in assay [1] (read-out: Ki) came out at 48 nM. In addition, the “Ratio Ki” value in assay [2] was 14; in the assay filed under Homo sapiens [3], 13; in assay [4], 56; in the assay listed under Homo sapiens [5] it was 147. For the same compound, the inhibition entry in assay [6] is “Active”. Also, in assay [7], the Thiol reactivity entry was “Metabolite not detected”.
Consider `CCCCC(NC(=O)c1cccnc1-n1cnc(-c2ccccc2)c1)C(=O)C(N)=O` (stereo not drawn), for which the Ki in assay [1] (read-out: Ki) was 38 nM. The “Ratio Ki” value is below 1 in assay [2], below 1 in the assay listed under Homo sapiens [3], 22 in assay [4] and 22 in the assay filed under Homo sapiens [5]. Also, the inhibition entry in assay [6] was “Active”. In addition, the Thiol reactivity entry in assay [7] was “Metabolite not detected”.
On to `NC(=O)C(=O)C(Cc1ccccc1)NC(=O)c1cccnc1-n1ccc(-c2ccc(CN3CCOCC3)cc2)n1` (stereo not drawn), for which the Ki in assay [1] (read-out: Ki) came to 41 nM. The “Ratio Ki” value in assay [2] is below 1; in the assay filed under Homo sapiens [3], below 1; in assay [4] it was 5; in the assay listed under Homo sapiens [5], 240. For the same compound, the inhibition entry in assay [6] was “Active”. Also, the Thiol reactivity result in assay [7] is “Metabolite not detected”.
As for `CN1CCC(c2ccn(-c3ncccc3C(=O)NC(Cc3ccccc3)C(=O)C(N)=O)n2)CC1` (stereo not drawn), the Ki in assay [1] (read-out: Ki) was 146 nM. Moreover, the “Ratio Ki” value in assay [2] turned out to be 2; in the assay listed under Homo sapiens [3], 1; in assay [4] it was 2; in the assay listed under Homo sapiens [5], 89. The inhibition result in assay [6] is “Active”. In assay [7], the Thiol reactivity result is “Metabolite not detected”.
For the compound `COc1ccc(-c2ccn(-c3ncccc3C(=O)NC(Cc3ccccc3)C(=O)C(N)=O)n2)cc1` (stereo not drawn), the Ki in assay [1] (read-out: Ki) worked out at 83 nM. Besides, the “Ratio Ki” value in assay [2] is 11; in the assay filed under Homo sapiens [3], 17; in assay [4], 81; in the assay listed under Homo sapiens [5] it was above 500. Also, in assay [6], the inhibition result was “Active”. Moreover, the Thiol reactivity entry in assay [7] was “Metabolite not detected”.
Regarding `NC(=O)C(=O)C(Cc1ccccc1)NC(=O)c1cccnc1-n1cc2c(n1)CCCC2` (stereo not drawn), the Ki in assay [1] (read-out: Ki) was 101 nM. Further, the “Ratio Ki” value in assay [2] came out at 2; in the assay filed under Homo sapiens [3], 2; in assay [4] it was 45; in the assay listed under Homo sapiens [5] it was 10. The inhibition result in assay [6] was “Active”. In addition, the Thiol reactivity result in assay [7] is recorded as “Metabolite not detected”.
As for `NC(=O)C(=O)[C@H](Cc1ccccc1)NC(=O)c1cccnc1-n1ccc(-c2ccccc2)n1`, in assay [1] (read-out: Ki(app)), the Ki is 10 nM.
In the case of `NC(=O)C(=O)C(Cc1ccccc1)NC(=O)c1cccnc1-c1coc(-c2ccccc2)n1` (stereo not drawn), in assay [1] (read-out: Ki), the Ki worked out at 177 nM. The “Ratio Ki” value in assay [2] was 11; in the assay listed under Homo sapiens [3], 20; in assay [4], 29; in the assay listed under Homo sapiens [5] it was 127. Moreover, the inhibition result in assay [6] is “Active”. Also, in assay [7], the Thiol reactivity result is “Metabolite not detected”.
With `NC(=O)C(=O)C(Cc1ccccc1)NC(=O)c1cccnc1-n1ccc(C2CCCCC2)n1` (stereo not drawn), the Ki in assay [1] (read-out: Ki) was found to be 56 nM. Further, the “Ratio Ki” value in assay [2] came out at 9; in the assay filed under Homo sapiens [3], 10; in assay [4], 33; in the assay filed under Homo sapiens [5], 92. Further, the inhibition result in assay [6] was “Active”. The Thiol reactivity entry in assay [7] is “Metabolite not detected”.
In the case of `CCCCC(NC(=O)c1cccnc1-c1csc(-c2ccccc2)n1)C(=O)C(N)=O` (stereo not drawn), in assay [1] (read-out: Ki), the Ki worked out at 122 nM. Also, the “Ratio Ki” value in assay [2] was found to be 2; in the assay listed under Homo sapiens [3], 1; in assay [4] it was 13; in the assay filed under Homo sapiens [5], 27. For the same compound, the inhibition entry in assay [6] is “Active”. Further, in assay [7], the Thiol reactivity result was “Metabolite not detected”.
Consider `NC(=O)C(=O)C(Cc1ccccc1)NC(=O)c1cccnc1-n1ccc(-c2ccc(C(F)(F)F)cc2)n1` (stereo not drawn), for which the Ki in assay [1] (read-out: Ki) worked out at 72 nM. For the same compound, the “Ratio Ki” value amounted to 11 in assay [2], 22 in the assay filed under Homo sapiens [3], 210 in assay [4] and 87 in the assay filed under Homo sapiens [5]. Besides, the inhibition entry in assay [6] is “Active”. For the same compound, the Thiol reactivity entry in assay [7] was “Metabolite not detected”.
Take `NC(=O)C(=O)C(Cc1ccccc1)NC(=O)c1cccnc1-c1nc(-c2ccccc2)cs1` (stereo not drawn): the Ki in assay [1] (read-out: Ki) is 234 nM. The “Ratio Ki” value in assay [2] is 10; in the assay listed under Homo sapiens [3], 11; in assay [4] it was 37; in the assay listed under Homo sapiens [5], 105. Besides, in assay [6], the inhibition entry was “Active”. Besides, the Thiol reactivity result in assay [7] was “Metabolite not detected”.
`NC(=O)C(=O)C(Cc1ccccc1)NC(=O)c1ccccc1-n1ccc(-c2ccccc2)n1` (stereo not drawn): the Ki in assay [1] (read-out: Ki) is 43 nM. Further, the “Ratio Ki” value was determined as 7 in assay [2], 1 in the assay listed under Homo sapiens [3], 38 in assay [4] and 82 in the assay listed under Homo sapiens [5]. In addition, the inhibition result in assay [6] was “Active”. Further, the Thiol reactivity result in assay [7] is given as “Metabolite not detected”.
Consider `NC(=O)C(=O)C(Cc1ccccc1)NC(=O)c1cccnc1-n1cccn1` (stereo not drawn), for which the Ki in assay [1] (read-out: Ki) was 164 nM. Further, the “Ratio Ki” value in assay [2] was determined as 1; in the assay filed under Homo sapiens [3] it was 3; in assay [4], 20; in the assay listed under Homo sapiens [5], 21. The inhibition entry in assay [6] was “Active”. For the same compound, the Thiol reactivity result in assay [7] is recorded as “Metabolite not detected”.
Regarding `NC(=O)C(=O)C(Cc1ccccc1)NC(=O)c1cccnc1-n1ccc(-c2ccc(Cl)cc2)n1` (stereo not drawn), the Ki in assay [1] (read-out: Ki) came to 88 nM. Also, the “Ratio Ki” value was 6 in assay [2], 9 in the assay listed under Homo sapiens [3], 89 in assay [4] and above 300 in the assay filed under Homo sapiens [5]. Further, the inhibition result in assay [6] is “Active”. The Thiol reactivity entry in assay [7] is reported as “Metabolite not detected”.
Turning to `CCCCC(NC(=O)c1cccnc1-n1cc(-c2ccccc2)cn1)C(=O)C(N)=O` (stereo not drawn), in assay [1] (read-out: Ki), the Ki is 20 nM. Also, the “Ratio Ki” value in assay [2] is below 1; in the assay listed under Homo sapiens [3] it was below 1; in assay [4], 4; in the assay listed under Homo sapiens [5], 2. Also, in assay [6], the inhibition entry was “Active”. In assay [7], the Thiol reactivity entry is “Metabolite not detected”.
As for `NC(=O)C(=O)C(Cc1ccccc1)NC(=O)c1cccnc1-n1cnc(-c2ccccc2)c1` (stereo not drawn), the Ki in assay [1] (read-out: Ki) was found to be 45 nM. Also, the “Ratio Ki” value in assay [2] is below 1; in the assay listed under Homo sapiens [3] it was below 1; in assay [4], 23; in the assay filed under Homo sapiens [5] it was 54. The inhibition result in assay [6] was “Active”. Moreover, in assay [7], the Thiol reactivity result was “Metabolite not detected”.
For the compound `NC(=O)C(=O)C(Cc1ccccc1)NC(=O)c1cccnc1-n1ccc(C2CC2)n1` (stereo not drawn), the Ki in assay [1] (read-out: Ki) stood at 94 nM. For the same compound, the “Ratio Ki” value in assay [2] was determined as 4; in the assay filed under Homo sapiens [3], 7; in assay [4] it was 34; in the assay filed under Homo sapiens [5], 50. Also, in assay [6], the inhibition entry is “Active”. Further, in assay [7], the Thiol reactivity entry is given as “Metabolite not detected”.
With `NC(=O)C(=O)C(Cc1ccccc1)NC(=O)c1cccnc1-n1ccc(Cc2ccccc2)n1` (stereo not drawn), the Ki in assay [1] (read-out: Ki) turned out to be 38 nM. Besides, the “Ratio Ki” value in assay [2] was determined as 9; in the assay listed under Homo sapiens [3], 9; in assay [4], 50; in the assay listed under Homo sapiens [5] it was 75. In assay [6], the inhibition result was “Active”. Also, the Thiol reactivity result in assay [7] is “Metabolite not detected”.
`NC(=O)C(=O)C(Cc1ccccc1)NC(=O)c1ccccc1-c1csc(-c2ccccc2)n1` (stereo not drawn): the Ki in assay [1] (read-out: Ki) worked out at 82 nM. Also, the “Ratio Ki” value in assay [2] was 23; in the assay filed under Homo sapiens [3], below 1; in assay [4], 116; in the assay listed under Homo sapiens [5], 186. In addition, the inhibition result in assay [6] is “Active”. The Thiol reactivity result in assay [7] is “Metabolite not detected”.
